Ends that are not written are not given here.
Columns and labels:
[1] = In vitro release from exosome-SPION; type: physicochemical; settings: PBS, 37 °C, fitted with OriginPro 2021
Method in brief: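 Test peptide loaded in SPION-decorated exosomes was placed in a dialysis bag (MWCO 80 kD) and incubated at 37 °C in PBS. Samples were withdrawn at selected intervals and peptide was quantified by reverse-phase HPLC on a C18 column. Percent release was calculated as (concentration in PBS × PBS volume) / (concentration in mother liquor × mother liquor volume) × 100%.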

[2] = Pharmacokinetic study after tail vein injection; type: in vivo; settings: Kunming mice, 5 mg/kg, HPLC, n = 6
Method in brief: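 Kunming mice ([…], 18–22 g) were randomised into groups of six and given 5 mg/kg by tail-vein injection, either as free peptide or as the peptide-equivalent dose in exosome-SPION form. At intervals, 20 μL of tail-vein blood was taken with heparinised micropipettes and mixed into 1 mL PBS. Samples were centrifuged at 10,000 rpm for 10 min, and peptide in the supernatant was quantified by C18 HPLC.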

[3] = tested on: MIN-6 cells; assay: Insulin secretion of MIN-6 cells; type: cell-based; settings: 100 nmol/L, 1 h, 8.3 mmol/L GLC and 0.8 mmol/L palmitic acid, MF density 1 T for /MF groups, n = 6

Substance: HSDAVFTDNYTRLRKQVAAKKYLQSIKNKRY-NH2 (C-terminus assumed) [BAY 55-9837]
- first-order fitted release equation y = a × (1 – exp(−b × x)): a [1]: 53.92
- time after injection at which it could not be detected in plasma [2]: 110 min
- insulin secretion compared to the model group [3]: significantly enhance insulin secretion
